Compound activity deposited in PubChem by Columbia University Molecular Screening Center.
This excerpt belongs to a sample that is enriched for hits.
INS promoter act: TRM-6 insulin promoter activation; TRM-6 cells (human fetal islet line), insulin promoter eGFP reporter, imaging; plate-scaled: unstimulated 0, stimulated control 100; activation, % at 2 µM; actives 0.81% (n = 130,000); AID 1296;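 active means activation at 2 µM above a set limit, confirmed on inspection of the cell images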;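 further: share of cells whose green reporter signal exceeds an intensity cutoff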
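Test system: TRM-6 insulin promoter–eGFP reporter cells / Quantity: 1,000 cells per well / Reagent: tamoxifen inducer, 0.75 µM, in seeding medium / Compound dosing: 2 µM final, single concentration / Schedule: overnight tamoxifen, then two-day compound incubation at 37 °C / Measured by: automated fluorescence imaging of paraformaldehyde-fixed, Hoechst-counterstained cells, green channel / Read-out: percent activation from GFP-positive cell fraction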
* hit, by the source's call.

Results for CC(C)(O)C#Cc1ccc(C(=O)NCc2cccs2)s1 ?
INS promoter act: 0

How did Cc1c2ccccc2nc2c(F)c(NC(C)C)c(F)c(F)c12 do in these assays?
INS promoter act: 233*

How did CN(CC(=O)NC(=O)NCc1ccccc1)Cc1cccc(Cl)c1Cl do in these assays?
INS promoter act: 3

How did Cc1cc(Nc2ccccc2)n(CCO)n1 do in these assays?
INS promoter act: 543*

What do the screens show for `Cc1ccc(S(=O)(=O)N2CCN(C(=O)CN3CCOCC3)C2C(C)C)cc1` (centres undefined)?
INS promoter act: 500*

Results for O=C(Nc1nccc(-c2cccs2)n1)c1ccccc1Cl ?
INS promoter act: -3

Results for CCN(CC)S(=O)(=O)c1cccc(C(=O)N[C@H](C(=O)OCC(=O)NC(=O)NC)C(C)C)c1 ?
INS promoter act: -3

How did CC(C)Cn1[nH]c2c3c(ccc2c1=O)C(=O)c1ccccc1C3=O do in these assays?
INS promoter act: 0

Results for CSc1ccc(/C=N/NC(=O)c2ccc(C)c(C)c2)cc1 ?
INS promoter act: 8

What do the screens show for `Cc1cc([N+](=O)[O-])nn1CCCC(=O)NC1CCCCC1`?
INS promoter act: -3

How did Cc1oc(-c2ccc(Cl)cc2)nc1CN1CCC(C(=O)NCc2cccs2)CC1 do in these assays?
INS promoter act: -3

What do the screens show for `Cc1ccc(C=C2C(=O)c3ccccc3C2=O)s1`?
INS promoter act: 322*

What do the screens show for `O=C1C(=O)c2ccc(-c3ccccc3)cc2-c2ccccc21`?
INS promoter act: -27

Results for O=C(CNc1cc(S(=O)(=O)N2CCOCC2)ccc1N1CCCC1)N1CCc2ccccc21 ?
INS promoter act: -7

Results for CCOC(=O)COc1ccc2c3c(c(=O)oc2c1C)CCC3 ?
INS promoter act: 519*

How did CCn1c(C)nc2cc(C(=O)N/N=C/c3ccc(OC)c(O)c3)ccc21 do in these assays?
INS promoter act: -4

Results for O=C(Cn1c(=O)n(-c2ccc(F)cc2)c(=O)c2sccc21)c1ccccc1 ?
INS promoter act: -7

What do the screens show for `CN=C(C)c1c(O)c2ccccc2oc1=O`?
INS promoter act: 3

Results for COc1ccc(C(=O)Nc2ccc3c4c(cccc24)CC3)cc1 ?
INS promoter act: -100

Results for CC(Cc1ccccc1)C(=O)NCc1ccncc1 (centres undefined) ?
INS promoter act: -5

How did COc1cc2ncnc(NCc3ccc(C)cc3)c2cc1OC do in these assays?
INS promoter act: 230*

What do the screens show for `COc1cccc(CNC(=O)CCNS(=O)(=O)c2cccs2)c1`?
INS promoter act: 7

Results for CCN(CC)C(=O)CSc1nnc(-c2ccco2)o1 ?
INS promoter act: 500*

What do the screens show for `Cc1ccc(CNS(=O)(=O)NCc2cccs2)cc1`?
INS promoter act: -77

What do the screens show for `O=C1c2ccccc2-c2onc3ccc(Oc4ccccc4)c1c23`?
INS promoter act: 400*

What do the screens show for `Cc1ccc(CNS(=O)(=O)NCc2ccccc2)cc1`?
INS promoter act: -8

How did CC1=C(C(=O)N2CCCCC2)C(c2cccs2)NC(=O)N1 (centres undefined) do in these assays?
INS promoter act: 7

What do the screens show for `COC(=O)c1[nH]c2cc(C)ccc2c1NC(=O)CN1CCCc2ccccc21`?
INS promoter act: 191*

What do the screens show for `Cc1nn(-c2ccc(Cl)cc2)c(N)c1C(O)(CSc1nccn1C)C(F)(F)F` (centres undefined)?
INS promoter act: 0

Results for C/C(=N\NC(=O)c1cccnc1)c1nnn(-c2nonc2N)c1C ?
INS promoter act: 8

How did O=C(NCc1ccccc1)c1ccc(S(=O)(=O)C(F)F)cc1 do in these assays?
INS promoter act: -3

What do the screens show for `COC(=O)c1cc(COC(=O)c2nc3nc(C)cc(C)n3n2)oc1C`?
INS promoter act: -8

How did COC(=O)C(Cc1cnc(Cl)s1)(C(=O)OC)c1ccccc1[N+](=O)[O-] do in these assays?
INS promoter act: -8

What do the screens show for `CCP(=O)(c1ccccc1)C(C)(C)O` (centres undefined)?
INS promoter act: 7

How did O=C1C2C3C=CC(C3)C2C(=O)N1/N=C/c1cn(Cc2ccccc2)c2ccccc12 (centres undefined) do in these assays?
INS promoter act: -5

What do the screens show for `Fc1ccc(C2c3[nH]c4ccccc4c3CCN2Cc2cccn2-c2ncccn2)cc1` (centres undefined)?
INS promoter act: -7

What do the screens show for `CCCCC(=O)Nc1ncc2c(n1)CC(C)(C)CC2=O`?
INS promoter act: -6

What do the screens show for `Cc1cc(Br)c(NC(=O)CCl)c(Br)c1`?
INS promoter act: 3

How did O=C(COc1ccc(/C=N/NS(=O)(=O)c2ccccc2)cc1)Nc1ccccc1 do in these assays?
INS promoter act: 285*

What do the screens show for `COCCN1C(=O)c2oc3cc(C)c(C)cc3c(=O)c2C1c1cccc(O)c1` (centres undefined)?
INS promoter act: -22
